Source: PubChem BioAssay
A selection: hits, their analogues and other compounds. The true share with any hit is near 0.95%.
HKDC1 inh: HKDC1 (human) hexokinase inhibition; inhibition, % at 20 µM; actives 0.16% (n = 340,000); recombinant HKDC1, G6PDH/diaphorase resazurin coupled fluorescence;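 active means inhibition above about 35% when tested at 20 µM, limit read from the data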;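 further: plate controls were DMSO wells with enzyme for no effect and DMSO wells lacking enzyme for full effect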
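Material – in-house recombinant HK5 (HKDC1) enzyme · Quantity – HKDC1 at 5 µg/mL · Buffer or medium – pH 8.0 Tris buffer with 10 mM MgCl2 · Reagent – glucose with 1 mM ATP · Dosing – single 20 µM dose · Times – reaction time 90 min, room temperature, protected from light · Technique – resorufin fluorescence at 613 nm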
Diaphorase inh: diaphorase inhibition or chemical oxidation counter-screen; diaphorase resazurin-to-resorufin fluorescence, NADH, 16 min; bacterial (C. kluyveri) enzyme, not human; inhibition, % at 20 µM; actives 0.69% (n = 190,000); AID 1217;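 active means primary screen inhibition at 20 µM above a set limit, cut at about 50% in these data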;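 further: plate controls were DMSO with full reaction for no effect and wells lacking NADH for full effect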
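System: Bacterial diaphorase enzyme (C. kluyveri) | Incubation: 16-min room-temperature incubation before reading | Benchmarks: No-NADH positive control and DMSO neutral control | Measured by: Resorufin fluorescence 544/590 nm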
G6PDH CS: inhibits Leuconostoc G6PDH, flagging false hits in G6PDH-based assays | Purified L. mesenteroides G6PDH, diaphorase/resazurin coupled fluorescence, 45 min | inhibition, % at 5 µM | actives 0.12% (n = 200,000); in the data active means inhibition above about 50%
UBC9 SUMO inh: SUMOylation inhibition. HTRF SUMOylation assay, SAE1/SAE2 + UBC9, in vitro. AID 2006. inhibition, % at 35 µM. P63279. actives 0.36% (n = 290,000); in the data active means inhibition above about 50%, passing the limit was not always enough
p97 ATPase inh: human p97 ATPase inhibition; recombinant p97 ATPase, Kinase-Glo ATP luminescence, 3 h; inhibition, % at 8 µM; AID 1481; actives 0.42% (n = 220,000); P55072; in the data active means inhibition above about 15%;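 further: 0% = DMSO vehicle and 100% = wells lacking enzyme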
* marks the source's active call; other numbers are inactive results; . = no result given.

SMILES	HKDC1 inh	Diaphorase inh	G6PDH CS	UBC9 SUMO inh	p97 ATPase inh
CCOC(=O)c1nnn2c1nc(N1CCCCC1)c1ccccc12	-1	.	.	6	0
O=C(Nc1ccc(C(=O)N2CCOCC2)cc1)C1CC1	-1	.	.	.	.
COc1cc2c(cc1/C=C/C(=O)O)OC(C)C2 (centres undefined)	-6	10	11	55*	2
Cc1cc(C(=O)N2CCN(c3ccc([N+](=O)[O-])cc3)CC2)n[nH]1	-2	.	.	0	.
Nc1nc2c(s1)CCc1ccccc1-2	16	.	.	14	.
COc1ccc(Cn2c(C3CCCCC3)nc3c(c(=O)c4ccccc4n3C)c2=O)cc1	13	.	.	-33	3
O=c1nc2c(O)cccn2c2c1c(=O)[nH]c1ccccc12	17	75*	-8	49	12
CCn1c2ccccc2c2cc(/C=N/n3cnnc3)ccc21	1	18	-8	32	-2
CC(=O)NC(c1ccco1)c1ccc2cccnc2c1O (centres undefined)	-13	53*	42	-36	4
O=c1cc(-c2ccccc2F)nc(-c2ccccc2F)o1	2	7	3	-3	0
O=C(Nc1c(-c2ccccc2)nc2ccccn12)c1cccc(F)c1	-3	.	.	-10	.
CC(=O)c1ccc(NC(=O)CC2Nc3cccc4cccc(c34)NC2=O)cc1 (centres undefined)	6	84*	20	96*	11
O=C1c2ccccc2C(=O)N1c1cccc2cccnc12	-3	2	0	74*	5
N=c1sc2ccccc2n1-c1ccccc1	-6	12	-5	-12	5
Cc1ccc(NC(=O)CN2C(=O)S/C(=C\c3cccn3-c3cccc(C(=O)O)c3)C2=O)cc1C	-1	20	5	64*	5
COc1ccc(N2C(=O)CSC23C(=O)N(CC(=O)NC2CCCC2)c2ccccc23)cc1 (centres undefined)	6	.	.	6	.
CSc1ccc(NC(=O)CSc2nc3[nH]c(=O)cc(O)c3s2)cc1	0	.	.	.	.
O=C(Nc1ccc2nc3ccccc3nc2c1)c1ccc(Br)cc1	7	17	-13	57*	7
O=C(c1ccc2nc(-c3ccco3)c(-c3ccco3)nc2c1)N1CCN(c2ccccc2)CC1	3	56*	-28	73*	-1
CC1=NN(c2ccccc2)C(=O)C1N=Nc1ccc(C)cc1 (centres undefined)	.	12	8	7	3
CCCn1nc(C(=O)NCC2COc3ccccc3O2)c2ccccc2c1=O (centres undefined)	5	.	.	.	.
CCOC(=O)/C(=C\c1ccccc1)C(=O)c1cc(C(C)=O)c(Nc2ccccc2)s1	20	24	0	7	-2
O=C(O)c1cccc(NS(=O)(=O)c2ccc(-c3ccc(S(=O)(=O)Nc4cccc(C(=O)O)c4)cc3)cc2)c1	0	51*	0	10	1
CC(=O)c1ccc(S(=O)(=O)N(C)CC(=O)NCC2CCCCC2)cc1	-2	.	.	16	.
Cc1ccc2c(Cl)cc(Cl)c(OCC(=O)NCc3ccco3)c2n1	.	54*	28	54*	6
SMILES	HKDC1 inh	Diaphorase inh	G6PDH CS	UBC9 SUMO inh	p97 ATPase inh
O=C(N/N=C/c1c(O)ccc2ccccc12)c1ccc[n+](CCO)c1	-15	54*	-18	1	-1
CSc1nc(-c2ccco2)nn1S(=O)(=O)c1ccc(C)cc1	0	58*	2	-3	-2
CCCCCCC#Cc1cncc(C(=O)NNC(=O)Nc2cc(Cl)cc(Cl)c2)c1	0	.	.	62*	9
Cc1ccc(N2NC(=O)/C(=C/c3ccc(-c4ccc(Cl)c(C(=O)O)c4)o3)C2=O)cc1	-1	23	8	13	-6
COc1ccc(S(=O)(=O)Nc2cc(Sc3ncn[nH]3)c(O)c3ccccc23)cc1	.	20	54*	88*	31*
CN=c1scc(-c2cccs2)n1/N=C/c1ccc(O)c(O)c1O	27	68*	-15	27	2
O=c1cc(O)c2sc(Nc3cccc(C(F)(F)F)c3)nc2[nH]1	22	66*	16	6	2
Cc1[nH]n(-c2ccccc2)c(=O)c1C(C[N+](=O)[O-])c1ccc(Br)cc1 (centres undefined)	2	40	5	50	-2
Cc1[nH]c(=O)n(C(C)C)c(=O)c1Br	-1	.	.	.	.
O=C1C(=O)N(c2ccccn2)C(c2cccc(F)c2)/C1=C(/O)c1ccccc1 (centres undefined)	3	.	.	5	.
CN(C)c1ccc(CN(C(=O)c2ccccc2Br)C2CCS(=O)(=O)C2)cc1 (centres undefined)	-2	.	.	3	.
